Data taken from ChEMBL document CHEMBL4837222, “Design and synthesis of novel benzothiophene analogs as selective estrogen receptor covalent antagonists against breast cancer” (Eur J Med Chem, 2021).
Calls of active or inactive are those of the source. No cut-off for these calls is given here.

Legend:
MCF7 [1] = experiment: Induction of apoptosis in human MCF7 cells assessed as early apoptotic cells at 10 uM incubated for 24 hrs by AnnexinV-FITC/propidium iodide staining based flow cytometric analysis (reference value: 0.8%); format: functional
MCF7 [2] = experiment: Cell cycle arrest in human MCF7 cells assessed as accumulation at S phase at 1 uM measured after 48 hrs by propidium iodide staining based flow cytometric analysis (reference value: 63.32%); format: functional
MDA-MB-231 = experiment: Antiproliferative activity against human MDA-MB-231 cells assessed as reduction in cell growth incubated for 48 hrs by CCK8 assay; format: functional, cell-based; conditions: MDA-MB-231, 48 h
Outline: (§1)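 CCK-8 viability assay. Cells seeded at 4000/well in 10% FBS medium for 24 h, then given compound diluted from DMSO stocks into 2% FBS medium at 100, 50, 25, 12.5, 6.25 and 3.125 µM (0.1% DMSO final). After 48 h, CCK-8 was added (0.5 mg/mL) for 2 h at 37 °C and OD450 read. Triplicates; IC50 fitted from mean viability.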

MCF7 [3] = experiment: Antiproliferative activity against human MCF7 cells assessed as reduction in cell growth incubated for 48 hrs by CCK8 assay; format: functional, cell-based; conditions: MCF7, 48 h; outline: as §1
MCF7 [4] = experiment: Downregulation of ERalpha expression in human MCF7 cells at 5 uM incubated for 24 hrs by DAPI staining based immunofluorescence microscopy; format: functional, cell-based
Outline: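 MCF-7 cells on glass slides treated 24 h at 5 µM, washed with PBS and fixed with pre-cooled acetone. ERα immunostained with a red fluorescent label, nuclei counterstained with DAPI; ERα fluorescence intensity quantified.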

MCF7 [5] = experiment: Induction of apoptosis in human MCF7 cells assessed as late apoptotic cells at 5 uM incubated for 24 hrs by AnnexinV-FITC/propidium iodide staining based flow cytometric analysis (reference value: 0.7%); format: functional
MCF7 [6] = experiment: Induction of apoptosis in human MCF7 cells assessed as live cells at 10 uM incubated for 24 hrs by AnnexinV-FITC/propidium iodide staining based flow cytometric analysis (reference value: 98.1%); format: functional
MCF7 [7] = experiment: Cell cycle arrest in human MCF7 cells assessed as accumulation at G0/G1 phase at 5 uM measured after 48 hrs by propidium iodide staining based flow cytometric analysis (reference value: 24.44%); format: functional
MCF7 [8] = experiment: Induction of apoptosis in human MCF7 cells assessed as live cells at 1 uM incubated for 24 hrs by AnnexinV-FITC/propidium iodide staining based flow cytometric analysis (reference value: 98.1%); format: functional
MCF7 [9] = experiment: Induction of apoptosis in human MCF7 cells assessed as necrotic cells at 5 uM incubated for 24 hrs by AnnexinV-FITC/propidium iodide staining based flow cytometric analysis (reference value: 0.4%); format: functional
MCF7 [10] = experiment: Induction of apoptosis in human MCF7 cells assessed as live cells at 5 uM incubated for 24 hrs by AnnexinV-FITC/propidium iodide staining based flow cytometric analysis (reference value: 98.1%); format: functional
Ishikawa = experiment: Antiproliferative activity against human Ishikawa cells assessed as reduction in cell growth incubated for 48 hrs by CCK8 assay; format: functional, cell-based; outline: as §1
MCF7 [11] = experiment: Cell cycle arrest in human MCF7 cells assessed as accumulation at S phase at 10 uM measured after 48 hrs by propidium iodide staining based flow cytometric analysis (reference value: 63.32%); format: functional
MCF7 [12] = experiment: Induction of apoptosis in human MCF7 cells assessed as necrotic cells at 1 uM incubated for 24 hrs by AnnexinV-FITC/propidium iodide staining based flow cytometric analysis (reference value: 0.4%); format: functional
MCF7 [13] = experiment: Induction of apoptosis in human MCF7 cells assessed as early apoptotic cells at 1 uM incubated for 24 hrs by AnnexinV-FITC/propidium iodide staining based flow cytometric analysis (reference value: 0.8%); format: functional
MCF7 [14] = experiment: Cell cycle arrest in human MCF7 cells assessed as accumulation at G0/G1 phase at 1 uM measured after 48 hrs by propidium iodide staining based flow cytometric analysis (reference value: 24.44%); format: functional
MCF7 [15] = experiment: Cell cycle arrest in human MCF7 cells assessed as accumulation at S phase at 5 uM measured after 48 hrs by propidium iodide staining based flow cytometric analysis (reference value: 63.32%); format: functional
[16] = Half life in rat liver microsomes; format: ADME, Microsome
MCF7 [17] = experiment: Cell cycle arrest in human MCF7 cells assessed as accumulation at G0/G1 phase at 10 uM measured after 48 hrs by propidium iodide staining based flow cytometric analysis (reference value: 24.44%); format: functional
[18] = Half life in rat plasma; format: ADME, cell-free
MCF7 [19] = experiment: Induction of apoptosis in human MCF7 cells assessed as late apoptotic cells at 10 uM incubated for 24 hrs by AnnexinV-FITC/propidium iodide staining based flow cytometric analysis (reference value: 0.7%); format: functional
MCF7 [20] = experiment: Downregulation of ERalpha expression in human MCF7 cells at 0.5 uM incubated for 24 hrs by Western blot assay; format: functional, cell-based
Outline: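 MCF-7 cells were kept in phenol red-free DMEM/F12 with 10% serum for 72 h before plating, then treated at 125, 250 and 500 nM for 24 h. Cells were lysed in RIPA buffer, protein was measured by BCA, and equal amounts were run on 10% SDS-PAGE and transferred to PVDF. ERα band intensity was normalized to GAPDH in each repeat.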

MCF7 [21] = experiment: Cell cycle arrest in human MCF7 cells assessed as accumulation at G2/M phase at 1 uM measured after 48 hrs by propidium iodide staining based flow cytometric analysis (reference value: 12.24%); format: functional
[22] = target: T1, Estrogen receptor (Homo sapiens) (UniProt P03372); experiment: Covalent antagonist activity at ERalpha in human MCF7 cells assessed as decrease in estradiol-induced GREB1 mRNA expression level at 0.25 to 10 uM measured after 24 hrs by RT-PCR analysis; format: cell-based; conditions: filed as antagonist, dose 0.25-10 µM
T1 sequence (whole entry): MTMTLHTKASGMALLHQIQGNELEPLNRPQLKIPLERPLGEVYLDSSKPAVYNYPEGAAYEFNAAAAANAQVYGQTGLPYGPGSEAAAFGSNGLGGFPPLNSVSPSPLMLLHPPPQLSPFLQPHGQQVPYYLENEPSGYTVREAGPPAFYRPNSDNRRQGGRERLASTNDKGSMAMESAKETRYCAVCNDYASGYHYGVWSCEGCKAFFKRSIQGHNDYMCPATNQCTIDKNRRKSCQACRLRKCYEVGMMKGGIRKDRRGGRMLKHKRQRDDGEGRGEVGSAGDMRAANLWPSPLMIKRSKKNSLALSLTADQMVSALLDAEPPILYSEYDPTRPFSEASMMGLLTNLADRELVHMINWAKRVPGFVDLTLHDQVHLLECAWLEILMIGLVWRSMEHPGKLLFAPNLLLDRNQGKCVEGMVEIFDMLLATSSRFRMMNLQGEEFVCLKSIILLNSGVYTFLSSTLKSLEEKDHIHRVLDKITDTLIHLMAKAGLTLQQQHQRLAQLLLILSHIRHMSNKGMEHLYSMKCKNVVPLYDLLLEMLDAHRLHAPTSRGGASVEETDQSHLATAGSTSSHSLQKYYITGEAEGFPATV
Outline: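 MCF-7 cells stimulated with estradiol, then co-incubated 24 h with compound at 0.25, 0.5, 1 and 10 µM. RNA was reverse-transcribed and GREB1 or TFF1 measured by SYBR Green qPCR: 95 °C 10 min, then 40 cycles of 95 °C 5 s, 60 °C 60 s, 95 °C 15 s. Normalised to GAPDH, ΔΔCT method.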

IC50 (MDA-MB-231): > 50 µM | IC50 (MCF7 [3]): 7.34 µM | half-life [16]: 0.636 h | half-life [18]: 17 h | inhibition [22]: Dose-Dependent Effect
Structure (SMILES): O=C(/C=C/CNCCOc1ccc(Oc2c(-c3ccc(F)cc3)sc3cc(O)ccc23)cc1)N1CCC1
Activity (MCF7 [1]): 12.5% | Activity (MCF7 [2]): 51.43% | inhibition (MCF7 [4]): Active | Activity (MCF7 [5]): 6.4% | Activity (MCF7 [6]): 73.6% | Activity (MCF7 [7]): 37.54% | Activity (MCF7 [8]): 97.8% | Activity (MCF7 [9]): 0.4% | Activity (MCF7 [10]): 87.9% | IC50 (Ishikawa): 6.56 µM | Activity (MCF7 [11]): 38.75% | Activity (MCF7 [12]): 0.2% | Activity (MCF7 [13]): 0.8% | Activity (MCF7 [14]): 31.21% | Activity (MCF7 [15]): 46.98% | Activity (MCF7 [17]): 42.95% | Activity (MCF7 [19]): 13.2% | inhibition (MCF7 [20]): Active | Activity (MCF7 [21]): 17.36%
